Active and inactive are the calls of the source. The rule behind the calls is not given here.
Experiments:
HepG2 = test: Cytotoxicity against human HepG2 cells up to 100 uM after 48 hrs by WST1 assay; format: cell-based; settings: hepg2, 48 h
[1] = target: Vitamin D3 receptor (Homo sapiens) (UniProt P11473); test: Transactivation of human GAL4-fused VDR ligand binding domain expressed in […] cells at 10 uM after 12 to 14 hrs by dual-glo luciferase reporter gene assay; format: cell-based
Outline: (§1)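 HEK293T cells in DMEM/10% FCS, Opti-MEM before Lipofectamine LTX transfection with pFR-Luc reporter, pRL-SV40 and pFA-CMV GAL4–LBD plasmid. 5 h later compound in 0.1% DMSO, Opti-MEM, overnight (12−14 h). Dual luciferase; firefly/renilla ×1000 = RLU, fold over DMSO control; triplicates, ≥3 independent repeats.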

[2] = Tmax in C57BL/6JRj mouse at 10 mg/kg, po measured up to 480 mins post dose by LC-MS analysis; format: ADME, organism-based; settings: in vivo
Outline: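 Male C57BL/6JRj mice (23−26 g), six dosed once orally at 10 mg/kg in water with 1% HPMC/Tween 80 (99:1), three vehicle. Tail-vein blood (20 μL) at 15, 30, 60, 120, 240 and 480 min, last by retro-orbital puncture. Blood spiked, acetonitrile precipitation with griseofulvin internal standard, LC−MS on phenyl-hexyl column. Noncompartmental PK analysis.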

[3] = target: Nuclear receptor subfamily 1 group I member 3 (Homo sapiens, UniProt Q14994); test: Transactivation of human GAL4-fused CAR ligand binding domain expressed in […] cells at 10 uM after 12 to 14 hrs by dual-Glo luciferase reporter gene assay; format: cell-based; outline: as §1
[4] = target: T1, Peroxisome proliferator-activated receptor gamma (Homo sapiens) (UniProt P37231); test: Transactivation of PPARgamma in human HepG2 cells assessed as CD36 mRNA expression at 10 uM after 8 to 16 hrs by SYBR green based qRT-PCR analysis relative to DMSO control; format: cell-based
T1 sequence (whole entry): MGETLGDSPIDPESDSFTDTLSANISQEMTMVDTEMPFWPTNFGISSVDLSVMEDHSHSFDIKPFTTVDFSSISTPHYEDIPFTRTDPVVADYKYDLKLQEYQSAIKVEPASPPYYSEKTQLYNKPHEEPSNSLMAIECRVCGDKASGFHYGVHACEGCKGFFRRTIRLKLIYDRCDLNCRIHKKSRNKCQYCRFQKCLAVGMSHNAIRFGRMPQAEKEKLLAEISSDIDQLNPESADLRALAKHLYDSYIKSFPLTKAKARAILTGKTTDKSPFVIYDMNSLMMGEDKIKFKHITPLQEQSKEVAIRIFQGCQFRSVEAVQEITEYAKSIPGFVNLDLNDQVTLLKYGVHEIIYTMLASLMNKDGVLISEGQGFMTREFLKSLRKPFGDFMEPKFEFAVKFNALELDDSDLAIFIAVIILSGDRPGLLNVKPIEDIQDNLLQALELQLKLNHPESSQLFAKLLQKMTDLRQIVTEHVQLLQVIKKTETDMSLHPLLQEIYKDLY
Outline: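 HepG2 cells treated 8 or 16 h with compound or 0.1% DMSO, washed in cold PBS, RNA extracted; SYBR Green qRT-PCR in duplicate, ≥4 independent experiments (n = 3 for CD36/FAM3A). ΔΔCt method with GAPDH reference; expression as % of vehicle (100%). Pioglitazone 1 μM used as positive control for the PPARγ genes.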

Bile acid receptor = target: T2, Bile acid receptor (Homo sapiens, UniProt Q96RI1); test: Transactivation of FXR in human HepG2 cells assessed as CYP7A1 mRNA expression at 1 uM after 8 to 16 hrs by SYBR green based qRT-PCR analysis relative to DMSO control; format: ADME, cell-based
T2 sequence (Q96RI1 whole entry): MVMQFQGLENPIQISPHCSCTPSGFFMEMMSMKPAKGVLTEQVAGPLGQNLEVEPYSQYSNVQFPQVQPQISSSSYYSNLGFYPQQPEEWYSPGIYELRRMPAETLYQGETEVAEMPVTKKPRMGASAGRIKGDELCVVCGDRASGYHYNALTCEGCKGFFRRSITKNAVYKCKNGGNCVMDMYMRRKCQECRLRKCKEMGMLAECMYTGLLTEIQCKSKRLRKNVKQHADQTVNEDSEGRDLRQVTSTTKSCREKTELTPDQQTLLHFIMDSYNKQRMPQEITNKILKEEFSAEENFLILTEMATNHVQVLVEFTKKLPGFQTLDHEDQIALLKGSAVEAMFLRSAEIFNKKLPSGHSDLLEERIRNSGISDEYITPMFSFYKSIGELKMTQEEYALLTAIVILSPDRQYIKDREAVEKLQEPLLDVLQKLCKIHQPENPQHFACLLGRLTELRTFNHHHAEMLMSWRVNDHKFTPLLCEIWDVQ
Outline: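 HepG2 cells incubated with test compound (0.1 and 1 μM) or 0.1% DMSO for 8 or 16 h, washed in cold PBS, RNA extracted; target mRNA by SYBR Green qRT-PCR, duplicate samples, ≥4 independent experiments; comparative ΔΔCt with GAPDH reference, vehicle set as 100%.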

Liver [5] = test: Drug metabolism in Sprague-Dawley rat liver microsomes assessed as N-(2-chloro-4-(methylsulfonamido)benzyl)-4-(1-hydroxy-2-methylpropan-2-yl)benzamide formation at 10 uM preincubated with NADPH regenerating system for 5 mins followed by addition of liver microsomes by LC-MS/MS method; format: ADME, microsome
Liver [6] = test: Drug metabolism in Sprague-Dawley rat liver microsomes assessed as N-(4-Amino-2-chlorobenzyl)-4-(tert-butyl)benzamide formation at 10 uM preincubated with NADPH regenerating system for 5 mins followed by addition of liver microsomes by LC-MS/MS method; format: ADME, microsome

Sequence of Vitamin D3 receptor (Homo sapiens) (P11473 whole entry, the tested form may be a part): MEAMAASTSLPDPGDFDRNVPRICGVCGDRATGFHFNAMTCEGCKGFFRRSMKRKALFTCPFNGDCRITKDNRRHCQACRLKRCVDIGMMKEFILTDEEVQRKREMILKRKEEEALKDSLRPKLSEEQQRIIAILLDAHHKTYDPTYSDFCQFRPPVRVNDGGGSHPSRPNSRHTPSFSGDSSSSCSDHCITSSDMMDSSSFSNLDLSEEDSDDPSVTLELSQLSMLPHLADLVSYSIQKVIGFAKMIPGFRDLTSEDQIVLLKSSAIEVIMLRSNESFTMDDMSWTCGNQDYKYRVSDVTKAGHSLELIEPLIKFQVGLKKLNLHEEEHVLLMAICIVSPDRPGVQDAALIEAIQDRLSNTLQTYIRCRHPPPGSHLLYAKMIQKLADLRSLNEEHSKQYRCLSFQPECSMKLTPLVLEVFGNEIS
Sequence of Nuclear receptor subfamily 1 group I member 3 (Q14994 whole entry, the tested form may be a part): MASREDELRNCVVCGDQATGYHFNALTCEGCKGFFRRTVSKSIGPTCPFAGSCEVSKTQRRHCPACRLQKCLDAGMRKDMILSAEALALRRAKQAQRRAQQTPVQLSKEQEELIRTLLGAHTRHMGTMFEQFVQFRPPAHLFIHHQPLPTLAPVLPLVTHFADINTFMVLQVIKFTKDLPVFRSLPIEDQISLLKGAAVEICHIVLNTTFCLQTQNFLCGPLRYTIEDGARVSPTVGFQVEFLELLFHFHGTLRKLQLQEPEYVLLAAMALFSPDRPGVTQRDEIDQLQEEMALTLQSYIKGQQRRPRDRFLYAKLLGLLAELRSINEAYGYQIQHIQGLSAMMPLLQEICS

Q: With `CC(C)(C)c1ccc(C(=O)NCc2ccc(NS(C)(=O)=O)cc2Cl)cc1` as the molecule, how does the Activity (HepG2) read?
A: Its Activity is “Non-Toxic”.

Q: And the Activity [1]?
A: The Activity was “inactive”.

Q: And the Tmax [2]?
A: Its Tmax is 30 min.

Q: What about the Activity [3] of the same molecule?
A: The Activity was “Not Active”.

Q: What about the Activity [4] of the same molecule?
A: Its Activity is 129%.

Q: And the Activity (Bile acid receptor)?
A: The Activity was 52%.

Q: And the Drug metabolism (Liver [5])?
A: The Drug metabolism was “Metabolite_Detected”.

Q: And the Drug metabolism (Liver [6])?
A: The Drug metabolism was “Metabolite_Detected”.

From ChEMBL document CHEMBL4017509, “A Dual Modulator of Farnesoid X Receptor and Soluble Epoxide Hydrolase To Counter Nonalcoholic Steatohepatitis” (J Med Chem, 2017)
